MC4R barr agon – human MC4R agonism via beta-arrestin | P32245 | U2OS MC4R beta-arrestin complementation, luminescence; percent of melanotan II response, DMSO zero | activation, % at 8.9 µM | 0.98% of 360,000 active;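 active = activation above a per-plate cutoff, the mean activation of sample wells on that plate plus 3 SD, cut at about 8% in these data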
NTR1 agonist – NTR1 (human) agonism. P30989. NTR1-U2OS beta-arrestin-GFP spot imaging, agonist mode. activation, % at 20 µM. 0.17% of 330,000 active. AID 493036;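 active = activation at or above 40% of the spot to cytoplasm intensity ratio, with at least 20 cells analyzed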;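 note: 0% = DMSO without peptide and 100% = 100 nM NTR1 peptide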
Target sequence (P30989 whole entry, looked up): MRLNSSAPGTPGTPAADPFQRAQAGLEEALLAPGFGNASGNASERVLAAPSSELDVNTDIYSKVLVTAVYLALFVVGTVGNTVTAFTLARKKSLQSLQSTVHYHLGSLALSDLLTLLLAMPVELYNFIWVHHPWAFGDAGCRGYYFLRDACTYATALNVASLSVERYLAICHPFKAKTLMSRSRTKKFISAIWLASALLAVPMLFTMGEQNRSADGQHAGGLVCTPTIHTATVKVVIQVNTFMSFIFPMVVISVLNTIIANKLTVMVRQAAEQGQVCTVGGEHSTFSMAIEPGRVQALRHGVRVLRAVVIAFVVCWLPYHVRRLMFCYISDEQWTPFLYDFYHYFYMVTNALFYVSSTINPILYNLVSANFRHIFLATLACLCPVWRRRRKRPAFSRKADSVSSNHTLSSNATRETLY
MC4R antagonist – human MC4R antagonism in cAMP assay; P32245; MC4R-expressing cells, MTII-stimulated cAMP, LANCE TR-FRET; inhibition, % at 6.5 µM; 0.48% of 360,000 active; AID 540295;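 active = inhibition above its plate's cutoff, the mean of tested wells on that plate plus 3 SD, cut at about 29% in these data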;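 note: 0% = Melanotan II alone and 100% = Melanotan II plus saturating MCL0020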
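System: U2OS cells stably expressing human melanocortin 4 receptor (MC4R). Reagent: Melanotan II challenge after compound preincubation. Doses: 6.5 µM. Times: 30-min compound, 1-h challenge, 1-h detection, room temperature. Measured by: TR-FRET with Eu-cAMP and labeled anti-cAMP, 671 nm. Replicates: singlicate.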
HGIII-sPLA2 inh – Inhibits HGIII-sPLA2 liposome hydrolysis, primary screen | QFRET BODIPY PC-A2 liposome hydrolysis, fluorescence | AID 743126 | inhibition, % at 12.2 µM | Q9NZ20 | 0.56% of 370,000 active;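 active = inhibition above mean plus 3 SD of compounds lying within the high and low control bounds, cut at about 19% in these data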;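 note: 0% = median of test compound wells and 100% = no enzyme DMSO wells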
Exocytosis inh – blocks lytic granule exocytosis; TALL-104 LAMP-1 surface exposure, flow cytometry; cells stimulated with thapsigargin and PMA; inhibition, % at 10 µM; 0.66% of 360,000 active; AID 651702;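 active = inhibition above about 55%, limit read from the data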
A1 inh – inhibitors of the anti-apoptotic protein A1, read as caspase activation. MEF A1-2A-BIM cells, Caspase-Glo 3/7 luminescence, 3 h; percent of clofoctol response, vehicle zero. 0.066% of 330,000 active. caspase activation, % (concentration not given with the values);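 active = over half of replicate activation scores above 10%, or exactly half above 10 with the replicate mean above 10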
An asterisk follows results filed as active. This is a sample that favours compounds with a hit; in the whole collection about 2.5% have one here.

What do the screens show for `CN(CCO)C(=O)c1nc[nH]c1C(=O)N1CCN(c2ccccc2)CC1`?
HGIII-sPLA2 inh: 0.9

What do the screens show for `Cc1ccc([N+](=O)[O-])cc1N/C=C1\CCc2ccccc2C1=O`?
MC4R barr agon: -3.2; NTR1 agonist: 5.7; MC4R antagonist: -0.3; HGIII-sPLA2 inh: 10.9; Exocytosis inh: 57.1*; A1 inh: -0.3

Results for CCN(C(=S)Nc1cc(S(=O)(=O)N2CCOCC2)ccc1Cl)c1cccc2ccccc12 ?
MC4R barr agon: -0.6; NTR1 agonist: -0.2; MC4R antagonist: 3.5; HGIII-sPLA2 inh: -2.5; Exocytosis inh: 60.6*; A1 inh: 0.6

How did COc1ccc(-n2c(C)c([N+](=O)[O-])c3ccc(O)c(CN4CCCCC4)c32)cc1 do in these assays?
MC4R barr agon: -1.7; NTR1 agonist: 1.5; MC4R antagonist: -1.5; HGIII-sPLA2 inh: -0.7; Exocytosis inh: 63.3*; A1 inh: -0.1

Results for CCOc1ccc(C(=O)NC(=S)Nc2ccc(N3CCCCC3)cc2)cc1[N+](=O)[O-] ?
MC4R barr agon: 47.2*; NTR1 agonist: 1.5; MC4R antagonist: 0.3; HGIII-sPLA2 inh: 1.2; Exocytosis inh: -1.5; A1 inh: -0.7

How did O=S(=O)(Nc1ccc(Cc2ccncc2)cc1)c1cccs1 do in these assays?
MC4R barr agon: -0.7; NTR1 agonist: 0.3; MC4R antagonist: 13.1; HGIII-sPLA2 inh: -3.5; Exocytosis inh: -1.7; A1 inh: -0.5

How did O=C(CSc1ccc(Cl)cc1)NNC(=O)c1cccnc1 do in these assays?
MC4R barr agon: -2.0; NTR1 agonist: -1.7; MC4R antagonist: -6.4; HGIII-sPLA2 inh: 1.0; Exocytosis inh: -7.0; A1 inh: -0.1

Results for CC(C)(C)C1=CC(=Nc2ccccc2N)C=C(C(C)(C)C)C1=O ?
MC4R barr agon: -1.2; NTR1 agonist: -1.4; MC4R antagonist: 22.8; HGIII-sPLA2 inh: -5.5; Exocytosis inh: 1.3; A1 inh: 0.5

How did O=S1(=O)c2ccc(Br)cc2OC[C@H](Cc2ccccc2)N1Cc1cn(Cc2ccc(F)cc2)nn1 do in these assays?
HGIII-sPLA2 inh: 6.2

Results for COc1cccc(CNC(=O)c2cc3c(C)nc4ccccc4c3o2)c1 ?
MC4R barr agon: 0.2; NTR1 agonist: 6.3; MC4R antagonist: 13.9; HGIII-sPLA2 inh: -6.0; Exocytosis inh: -0.8; A1 inh: -0.6

What do the screens show for `CN(N=Nc1ccc([N+](=O)[O-])cc1)c1ccccc1`?
MC4R barr agon: 8.3*; NTR1 agonist: 2.3; MC4R antagonist: -0.4; HGIII-sPLA2 inh: 11.5; Exocytosis inh: 1.4; A1 inh: -2.0

How did NS(=O)(=O)c1ccc(CNC(=O)C(c2ccccc2)c2ccccc2)cc1 do in these assays?
MC4R barr agon: 0.2; NTR1 agonist: 0.9; MC4R antagonist: 13.1; HGIII-sPLA2 inh: -7.5; Exocytosis inh: -7.1; A1 inh: 0.5

Results for Cc1cc(C)c(NC(=O)c2ccccc2CCc2ccccc2)c(C)c1 ?
MC4R barr agon: 28.9*; NTR1 agonist: 4.3; MC4R antagonist: 0.4; HGIII-sPLA2 inh: -3.2; Exocytosis inh: -1.3; A1 inh: 0.2

What do the screens show for `O=C(Nc1ccc(Cl)cc1)c1nc[nH]c1C(=O)NCCCNC(=O)c1[nH]cnc1C(=O)Nc1ccc(Cl)cc1`?
NTR1 agonist: 6.5; A1 inh: 12.9*

Results for COc1cc(/C=C/C(=O)O)ccc1O ?
MC4R barr agon: -0.3; NTR1 agonist: 5.3; MC4R antagonist: 2.1; HGIII-sPLA2 inh: 13.2; Exocytosis inh: -4.8; A1 inh: -0.6

Results for O=C(c1ccc(S(=O)(=O)NCc2ccco2)cc1)N1CCN(c2ccc(F)cc2)CC1 ?
MC4R barr agon: -0.8; NTR1 agonist: 0.6; MC4R antagonist: -4.4; HGIII-sPLA2 inh: 3.3; Exocytosis inh: -1.0; A1 inh: -0.3

Results for Cc1ccc(C(=O)N2CCCCC2)cc1NC1=C(Cl)C(=O)N(Cc2ccccc2)C1=O ?
MC4R barr agon: -0.8; NTR1 agonist: 22.2; MC4R antagonist: 4.0; HGIII-sPLA2 inh: -16.9; Exocytosis inh: -3.4

How did COc1sc(SC)cc1/C=N/NC(=O)c1ccncc1 do in these assays?
MC4R barr agon: -1.0; NTR1 agonist: 0.2; MC4R antagonist: 12.4; HGIII-sPLA2 inh: 8.3; Exocytosis inh: -8.2; A1 inh: 0.7

How did CN(c1ccc(OCC(=O)NC2CCC(O)CC2)cc1)S(=O)(=O)c1ccc(Cl)cc1 (stereo not given) do in these assays?
MC4R barr agon: -1.0; NTR1 agonist: 0.2; MC4R antagonist: 13.7; HGIII-sPLA2 inh: -0.5; Exocytosis inh: 2.0; A1 inh: 14.7*

What do the screens show for `CCOC(=O)c1c(-c2ccc(C)o2)csc1NC(=O)CSc1nncs1`?
MC4R barr agon: -1.6; NTR1 agonist: 7.3; MC4R antagonist: 21.0; HGIII-sPLA2 inh: -1.7; Exocytosis inh: 89.6*; A1 inh: -0.1

Results for Cc1cccn2c(=O)c(C(=O)NCCCN3CC(C)CC(C)C3)c(O)nc12 (stereo not given) ?
MC4R barr agon: -3.4; NTR1 agonist: -1.4; MC4R antagonist: 8.8; HGIII-sPLA2 inh: 1.1; Exocytosis inh: -2.1; A1 inh: 0.8

What do the screens show for `O=[N+]([O-])c1ccc2c3n([n+]([O-])c2c1)CCN=C3c1ccc(Cl)cc1`?
MC4R barr agon: -2.5; NTR1 agonist: 1.3; MC4R antagonist: 1.2; HGIII-sPLA2 inh: 4.1; Exocytosis inh: 77.9*; A1 inh: 1.7

How did O=C(NCCCl)c1ccc(OCc2ccccc2)cc1Cl do in these assays?
MC4R barr agon: 1.8; NTR1 agonist: -0.2; MC4R antagonist: 4.7; HGIII-sPLA2 inh: 21.5*; Exocytosis inh: -7.1; A1 inh: -0.7

What do the screens show for `Cn1cccc1/C=C1\SC(=Nc2ccccc2)NC1=O`?
MC4R barr agon: -1.2; NTR1 agonist: 0.0; MC4R antagonist: -10.0; HGIII-sPLA2 inh: -27.8; Exocytosis inh: 55.7*; A1 inh: -4.5

What do the screens show for `CCN(CC)c1ccc2nc3c4ccccc4c(=O)cc-3oc2c1`?
NTR1 agonist: 19.0; HGIII-sPLA2 inh: 6.2; A1 inh: -6.1

Results for O[C@H](COc1ccc(F)cc1)CN1CCC(C(O)(c2ccccc2)c2ccccc2)CC1 ?
HGIII-sPLA2 inh: -8.3

How did Fc1ccc(-c2nc3c(-c4ccc(Cl)cc4)cnn3cc2CCN2CCOCC2)cc1 do in these assays?
MC4R barr agon: 8.8*; NTR1 agonist: 0.6; MC4R antagonist: 6.0; HGIII-sPLA2 inh: -2.3; Exocytosis inh: 1.9; A1 inh: 0.4

How did Cc1nn(-c2ccccc2)c(NC(=O)C(C)C)c(-c2ccccc2)c1=O do in these assays?
MC4R barr agon: -0.9; NTR1 agonist: 2.1; MC4R antagonist: 2.6; HGIII-sPLA2 inh: 18.4; Exocytosis inh: -2.0; A1 inh: -0.2

Results for CCc1cccc(NC(=O)C2CCN(S(=O)(=O)c3ccc4c(c3)NC(=O)CO4)CC2)c1 ?
MC4R barr agon: 1.0; NTR1 agonist: 1.1; MC4R antagonist: -0.8; HGIII-sPLA2 inh: -24.0; Exocytosis inh: 3.1; A1 inh: 9.7*

How did COc1ccc(C(=O)Nc2ccc(-c3ccc(C)o3)cc2)cc1S(=O)(=O)N1CCOCC1 do in these assays?
MC4R barr agon: 0.7; NTR1 agonist: 12.6; MC4R antagonist: 6.9; HGIII-sPLA2 inh: -21.4; Exocytosis inh: 72.4*; A1 inh: 0.8

Results for COCCn1c(SCC(=O)NCCCN2CCCC2=O)nc2sc3c(c2c1=O)CCCC3 ?
MC4R barr agon: -1.0; MC4R antagonist: 5.2; HGIII-sPLA2 inh: 5.1; Exocytosis inh: -1.3
